Assay outcomes deposited in PubChem by several laboratories.
Hck-Nef inh: inhibitors of Nef-activated human Hck kinase, primary screen, biochemical, Z-Lyte FRET, 384-well, Hck-YEEI | Tyrosine-protein kinase HCK (Homo sapiens), P08631 | Recombinant Hck-YEEI plus Nef, Z-Lyte FRET kinase assay | inhibition, % at 20 µM | 0.68% of 220,000 active;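 active means Hck-Nef kinase inhibition above about 50%, limit read from the data; inactive means inhibition below that limit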;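 further: 0% = DMSO with Hck plus Nef and 100% = Hck alone without Nef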
Target sequence (P08631 whole entry, looked up): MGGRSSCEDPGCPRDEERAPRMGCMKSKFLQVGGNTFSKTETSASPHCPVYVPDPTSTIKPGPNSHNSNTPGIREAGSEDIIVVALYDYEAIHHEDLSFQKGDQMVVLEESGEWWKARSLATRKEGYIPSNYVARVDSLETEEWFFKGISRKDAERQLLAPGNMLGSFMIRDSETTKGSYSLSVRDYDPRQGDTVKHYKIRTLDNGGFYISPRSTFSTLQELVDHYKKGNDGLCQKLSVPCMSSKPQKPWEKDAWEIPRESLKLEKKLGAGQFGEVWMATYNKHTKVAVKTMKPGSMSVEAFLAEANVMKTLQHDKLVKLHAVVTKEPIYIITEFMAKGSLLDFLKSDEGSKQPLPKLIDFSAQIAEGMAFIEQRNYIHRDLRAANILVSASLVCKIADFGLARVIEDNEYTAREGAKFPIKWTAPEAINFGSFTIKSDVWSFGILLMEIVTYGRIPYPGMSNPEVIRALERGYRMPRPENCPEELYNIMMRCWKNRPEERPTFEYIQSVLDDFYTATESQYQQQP
Runt-CBFb FRET: inhibitors of RUNX1 Runt–CBFb binding, primary screen, biochemical, FRET, Cerulean-Runt, Venus-CBFb, uHTS; 0.46% of 220,000 active; inhibition, % at 20 µM; Runt-related transcription factor 1 (Homo sapiens) + Core-binding factor subunit beta …; Cerulean-Runt/Venus-CBFb FRET ratio 530/480, 1 h; AID 1496, 2009;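 active means inhibition over about 50% at 20 µM in the single-dose screen, limit read from the data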;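 further: 0% = DMSO wells and 100% = excess unlabeled CBFb competitor control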
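Assay system: Cerulean-Runt domain fusion protein, energy donor; Signal: fluorescence energy transfer, 422 nm excitation, 530/480 nm emission; Timing: 1 h compound exposure, room temperature; Control set: unlabeled CBFb; Medium: Tris buffer pH 7.5 with salts and BSA; Compound: single test concentration of 20 µM, 1% DMSO final; Probe or stimulus: Venus-CBFb 100 nM.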
CaV13 ICDI inh: Disruptors of the CACNA1D IQ motif to Ca2+-dependent inactivation inhibitor domain association, primary screening, Förster resonance energy transfer in intact living …; HEK cells, CFP/YFP FRET ICDI-IQ, plate reader, 10 min; percent FRET-ratio fall versus neutral wells; inhibition, % at 12.3 µM; 0.098% of 340,000 active; AID 743397;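 active means mean replicate inhibition of at least 30% and at least 1% of replicates passing that level; inconclusive means only one of the two criteria is met; inactive means neither criterion is met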;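 further: 0% = median of the neutral control wells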
Runt-SMMHC FRET: inhibitors of RUNX1 Runt–CBFb-SMMHC binding, primary screen, biochemical, FRET, Cerulean-Runt, Venus-CBFb-SMMHC, uHTS | Cerulean-Runt/Venus-CBFb-SMMHC FRET ratio 530/480, 1 h | inhibition, % at 20 µM | 0.74% of 220,000 active | AID 1434, 2008;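 active means mean inhibition across duplicate retests at 20 µM reaching about 50%, limit read from the data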;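 further: 0% = DMSO wells and 100% = wells with excess untagged CBFb-SMMHC; inhibitors lower the FRET ratio by blocking Runt binding to CBFb-SMMHC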
RanGTP-Impb inh: inhibitors of RanGTP-importin-beta interaction, primary screen, biochemical, FRET, CFP-Ran, YFP-importin-beta, homogeneous; 1.1% of 300,000 active; inhibition, % (no concentration beside the values); Ran GTPase (GTP-bound) - importin-beta complex; cell-free CFP-Ran/YFP-importin-beta FRET ratio;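 active means more than half of the replicate wells show a fall in the fluorescence ratio signal beyond about 16%, limit read from the data, passing the limit was not always enough; inconclusive means exactly half of the replicate wells pass the set limit; inactive means fewer than half of replicates pass the limit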;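 further: 0% = DMSO wells and 100% = Ran loaded with GDP instead of GTP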
* = called active by the depositor. Only some compounds are listed: those with a hit (about 1.5% of all), similar ones and a draw of the others.

`CCCCSc1nc2sc3c(c2c(=O)n1-c1ccccc1)CCN(C)C3` gave CaV13 ICDI inh -23 and RanGTP-Impb inh -10.
`Cn1c(C(=O)O)cc2c(=O)n3ccccc3nc21` gave Hck-Nef inh 25, Runt-CBFb FRET 43, CaV13 ICDI inh -3, Runt-SMMHC FRET 78* and RanGTP-Impb inh 8.
For CN1CCCC1CCNc1ccc2c(=O)c3ccccc3oc2c1 (centres undefined) the results were CaV13 ICDI inh -6 and RanGTP-Impb inh 49*.
`Cc1ccc(N=c2oc3cc(O)ccc3cc2C(N)=O)cc1` gave Hck-Nef inh 46, Runt-CBFb FRET 10, CaV13 ICDI inh 8, Runt-SMMHC FRET 46 and RanGTP-Impb inh 181*.
`COC(=O)C(Cc1ccc(O)cc1)NC(=O)CCc1nc2ccccc2s1` (centres undefined) gave CaV13 ICDI inh -3 and RanGTP-Impb inh 1.
For CCCCN1C=C(C(=O)OC)C(c2ccccc2C(F)(F)F)C(C(=O)OC)=C1 the results were Hck-Nef inh -9, Runt-CBFb FRET 67*, CaV13 ICDI inh -3, Runt-SMMHC FRET 62* and RanGTP-Impb inh 94*.
`N#C/C(=C\c1c(F)cccc1Cl)C(=O)NC1CC1` gave RanGTP-Impb inh -2.
Screening CC(=O)NC(CC(=O)NNC(=O)c1cccs1)c1ccccc1 (centres undefined) returned CaV13 ICDI inh -6 and RanGTP-Impb inh -4.
Screening C[C@@H](OC(=O)c1[nH]cnc1C(=O)NCc1ccc(CNC(=O)OC(C)(C)C)cc1)c1ccccc1 returned CaV13 ICDI inh -5.
COc1ccc2c(c1)O/C(=C\c1sccc1C)C2=O was read as Hck-Nef inh 15, Runt-CBFb FRET 3, CaV13 ICDI inh -5, Runt-SMMHC FRET 15 and RanGTP-Impb inh 29*.
For O=C(O)C1Sc2[nH]c(=O)sc2C2c3cc(Cl)ccc3OC(=O)C12 (centres undefined) the results were Hck-Nef inh 2, Runt-CBFb FRET 24, CaV13 ICDI inh -3, Runt-SMMHC FRET 16 and RanGTP-Impb inh 5.
Screening COc1ccccc1N1CCN(S(=O)(=O)c2c(C)[nH]c(C)c2C(=O)N2CCCCC2)CC1 returned CaV13 ICDI inh -7 and RanGTP-Impb inh 23*.
Screening O=C(NCc1ccccc1)C(c1ccc(-c2ccccc2)cc1)N1CCN(C(=O)C2CCCO2)CC1 (centres undefined) returned CaV13 ICDI inh -18.
For NC(=S)Cc1nc(-c2ccccc2)cs1 the results were Hck-Nef inh 10, Runt-CBFb FRET 0, CaV13 ICDI inh -4, Runt-SMMHC FRET -4 and RanGTP-Impb inh 30*.
Screening N/C(=N\OC(=O)/C=C/c1ccccc1)c1ccccn1 returned Hck-Nef inh -48, Runt-CBFb FRET 1, CaV13 ICDI inh 4, Runt-SMMHC FRET 0 and RanGTP-Impb inh 0.
Screening COc1ccc(-n2c(NC(=O)c3ccco3)c(C#N)c3nc4ccccc4nc32)cc1 returned Hck-Nef inh 12, Runt-CBFb FRET -2, CaV13 ICDI inh 5, Runt-SMMHC FRET -3 and RanGTP-Impb inh 128*.
For COc1cc(Cl)c(C)cc1NC(=O)CSc1sc2c(O)cc(=O)[nH]c2c1C#N the results were CaV13 ICDI inh -3 and RanGTP-Impb inh 4.
